5 molecules from ChEMBL document CHEMBL1124173, “Enantiomers of 7-(2,3-epoxypropoxy)actinomycin D as dual-action DNA-acting antitumor agents” (J Med Chem, 1988) can be followed below.

The species entered for series [1] is Bos taurus. Kind of series: Thermal denaturation of calf thymus DNA measured as ΔTm. The conditions noted are these: cattle, in vitro.
The subject of series [2] is L1210. Kind of series: Inhibition of synthesis of [5-3H]-uridine into RNA in L1210 cells. It is filed as functional, cell-based, Mus musculus. To be noted: l1210. An outline of the steps:
(§1)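 Actively growing L1210 cells in vitro. Incorporation of [5-3H]uridine into RNA, or [methyl-14C]thymidine into DNA, compared with untreated cells. IC50 is micromolar drug concentration giving 50% reduction in incorporation rate.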

The test system of series [3] is L1210. Kind of series: Inhibition of synthesis of [methyl-14C] thymidine into DNA, in L1210 cells. It is filed as functional, cell-based, Mus musculus. An outline of the steps: as §1
Series [4] in a line: Molar ratio of DNA to total amount of compound that is bound both intercalatively and covalently to calf thymus DNA helix. The series is classed as functional. An outline of the steps:
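[3H]Drug and purified calf thymus DNA dialyzed at 37 °C in Tris HCl pH 7.4 (20 mM per footnote; 25 mM in methods). Equilibrated complex precipitated twice with ethanol to remove unbound drug. Molar DNA/drug ratio based on total bound drug, intercalative plus covalent.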

Series [5] in a line: Ratio of DNA to compound bound entirely by covalent bonding to DNA base. It is filed as functional. An outline of the steps:
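[3H]Drug and purified calf thymus DNA dialyzed at 37 °C in Tris HCl buffer; complex twice ethanol-precipitated to remove unbound drug. Molar DNA/drug ratio calculated from drug bound only covalently to DNA bases.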

The test system of series [6] is Mus musculus. As to the kind of experiment: Antitumor activity measured as median survival time, for ip administration and ip inoculation of B16 melanoma. The series is classed as functional. In short, it runs like this:
(§2)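 B16 brei (tumor weight/Hank's balanced salt solution 1:5, 0.2 mL) implanted sc or ip into groups of nine BDF1 mice on day 0. Drug given iv on day 1 (sc tumor) or ip on days 1, 5 and 9 (ip tumor), in 0.1 mL 5% v/v Me2SO-saline. Read-out is median survival time and %ILS versus untreated controls, excluding sixty-day survivors.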

The species entered for series [7] is Mus musculus. As to the kind of experiment: Antitumor activity measured as % increase in life span, against C26 colon carcinoma. The series is classed as functional. An outline of the steps: (§3)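 C26 primary colon carcinoma cells (trypan blue excluding, 2.5 × 10^5 cells/mouse) implanted in CDF1 mice on day 0. Drug given ip on days 1, 5 and 9 in 0.1 mL 5% v/v Me2SO-saline at optimal dose. Read-out is median survival time; %ILS is drug-treated over control, excluding survivors. Sixty-day survivors are counted.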

The test system of series [8] is Mus musculus. Kind of series: Antitumor activity measured as % increase in life span, for ip administration of compound and ip inoculation of B16 melanoma. The series is classed as functional. In short, it runs like this:
as §2

The species entered for series [9] is Mus musculus. Kind of series: Antitumor activity measured as median survival time, against C26 colon carcinoma. The series is classed as functional. In short, it runs like this: as §3
For series [10], the system named is Mus musculus. As to the kind of experiment: Antitumor activity measured as median survival time, for iv administration and sc inoculation of B16 melanoma.
For series [11], the system named is Mus musculus. Kind of series: Antitumor activity measured as % increase in life span, for iv administration of compound and sc inoculation of B16 melanoma.
The species entered for series [12] is Mus musculus. As to the kind of experiment: Antitumor activity measured as optimal dose, against C26 colon carcinoma. It is filed as functional. An outline of the steps:
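Primary colon C26 carcinoma cells (trypan blue excluding, 2.5 × 10^5 cells/mouse) implanted in CDF1 mice on day 0. Drug given ip on days 1, 5 and 9 in 0.1 mL 5% v/v Me2SO-saline. Optimal dose in […]; %ILS and 60-day survivors scored.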

For `Cc1c2oc3c(C)c(OCC4CO4)cc(C(=O)N[C@@H]4C(=O)N[C@H](C(C)C)C(=O)N5CCC[C@H]5C(=O)N(C)CC(=O)N(C)[C@@H](C(C)C)C(=O)O[C@@H]4C)c3nc-2c(C(=O)N[C@@H]2C(=O)N[C@H](C(C)C)C(=O)N3CCC[C@H]3C(=O)N(C)CC(=O)N(C)[C@@H](C(C)C)C(=O)O[C@@H]2C)c(N)c1=O` (stereo in doubt), in series [1], the ΔTm was determined as 5. Moreover, the IC50 in series [2] is 50 nM; in series [3] (l1210), 60 nM.

Consider `Cc1c2oc3c(C)c(OCC4CO4)cc(C(=O)N[C@@H]4C(=O)N[C@@H](C(C)C)C(=O)N5CCC[C@H]5C(=O)N(C)CC(=O)N(C)[C@@H](C(C)C)C(=O)O[C@H]4C)c3nc-2c(C(=O)N[C@@H]2C(=O)N[C@@H](C(C)C)C(=O)N3CCC[C@H]3C(=O)N(C)CC(=O)N(C)[C@@H](C(C)C)C(=O)O[C@H]2C)c(N)c1=O` (stereo in doubt; 3b), for which the Ratio in series [4] turned out to be 32; in series [5], 480.

Molecule `Cc1c2oc3c(C)c(OC[C@H]4CO4)cc(C(=O)N[C@@H]4C(=O)N[C@H](C(C)C)C(=O)N5CCC[C@H]5C(=O)N(C)CC(=O)N(C)[C@@H](C(C)C)C(=O)O[C@@H]4C)c3nc-2c(C(=O)N[C@@H]2C(=O)N[C@H](C(C)C)C(=O)N3CCC[C@H]3C(=O)N(C)CC(=O)N(C)[C@@H](C(C)C)C(=O)O[C@@H]2C)c(N)c1=O` had a 50% inhibitory concentration (IC50) in series [3] (Mus musculus, L1210) of 60 nM. This lies in the double-digit nanomolar range.

Take `Cc1c2oc3c(C)c(OCC4CO4)cc(C(=O)N[C@@H]4C(=O)N[C@H](C(C)C)C(=O)N5CCC[C@H]5C(=O)N(C)CC(=O)N(C)[C@@H](C(C)C)C(=O)O[C@@H]4C)c3nc-2c(C(=O)N[C@@H]2C(=O)N[C@H](C(C)C)C(=O)N3CCC[C@H]3C(=O)N(C)CC(=O)N(C)[C@@H](C(C)C)C(=O)O[C@@H]2C)c(N)c1=O` (stereo in doubt; 3b): the IC50 in series [2] was found to be 24 nM; in series [3] (Mus musculus, L1210), 80 nM.

For the molecule `COc1cccc2c1C(=O)c1c(O)c3c(c(O)c1C2=O)C[C@@](O)(C(=O)CO)C[C@@H]3O[C@H]1C[C@H](N)[C@H](O)[C@H](C)O1` [DOXORUBICIN], the MST was found to be 60 days in series [6], 48 days in series [9] and 59 days in series [10]. For the same molecule, the ILS in series [7] turned out to be 118%; in [8], 224%; in [11] it was 79%. Further, the Dose in [12] is 2.5 mg/kg.

One may read the IC50 as the midpoint of a concentration-inhibition curve. A high value points to a need for much substance. By ILS is commonly meant how much longer treated animals lived than controls.
